Granule exo inh: blocks lytic granule exocytosis | TALL-104 LAMP-1 surface exposure, flow cytometry; cells stimulated with thapsigargin and PMA | inhibition, % at 10 µM | 0.66% of 360,000 active | AID 651702;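 active = inhibition above about 55%, limit read from the data; inconclusive = no clear call, values can overlap the other calls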
Myeloid diff 2: myeloid differentiation induction; 1% of 360,000 active; calls only at 10 µM; ER-HoxA9 myeloid progenitors, lysozyme-GFP differentiation, flow cytometry;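 active = normalized GFP-positive differentiation at or above the plate's own cutoff, the solvent-only control mean plus 3 SD; inconclusive = no clear call, values can overlap the other calls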;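 note: cells exposed to compound for four days before flow analysis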
MC4R antagonist: antagonists of human melanocortin 4 receptor (MC4R) | P32245 | inhibition, % at 6.5 µM | 0.48% of 360,000 active | AID 540295 | MC4R-expressing cells, MTII-stimulated cAMP, LANCE TR-FRET;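 active = inhibition above its plate's cutoff, the mean of tested wells on that plate plus 3 SD, cut at about 29% in these data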
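System – human MC4R-expressing U2OS cells · Also added – Melanotan II · Dosing – one concentration, 6.5 µM nominal · Timing – 30-min compound, 1-h challenge, 1-h detection, room temperature · Measured by – Eu-cAMP/anti-cAMP TR-FRET, emission 671 nm · Replicates – singlicate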
EBI2 antag: antagonists of human EBI2 receptor; inhibition, % at 5 µM; 0.81% of 360,000 active; P32249; EBI2 beta-arrestin recruitment, luminescence, 7a,25-OHC stimulated; in the data active = inhibition above about 38%;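 note: enzyme fragment complementation signal reports receptor beta-arrestin coupling in cells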
Target sequence (P32249 whole entry, looked up, the tested form may be a part): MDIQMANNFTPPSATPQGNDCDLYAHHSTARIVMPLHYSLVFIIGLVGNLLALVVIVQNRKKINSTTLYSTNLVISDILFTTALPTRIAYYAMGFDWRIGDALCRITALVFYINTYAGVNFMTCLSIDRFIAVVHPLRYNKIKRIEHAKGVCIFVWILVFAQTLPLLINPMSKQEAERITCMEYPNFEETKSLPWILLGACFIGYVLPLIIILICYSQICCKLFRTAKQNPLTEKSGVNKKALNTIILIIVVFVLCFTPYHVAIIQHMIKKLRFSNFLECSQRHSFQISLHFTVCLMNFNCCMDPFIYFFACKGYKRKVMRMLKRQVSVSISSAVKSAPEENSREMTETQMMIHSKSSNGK
MC4R barr agon: activates human MC4R beta-arrestin recruitment. P32245. U2OS MC4R beta-arrestin complementation, luminescence; percent of melanotan II response, DMSO zero. activation, % at 8.9 µM. 0.98% of 360,000 active. AID 540308;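 active = activation above a per-plate cutoff, the mean activation of sample wells on that plate plus 3 SD, cut at about 8% in these data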
Hits are given with their value. A selection: hits, their analogues and other compounds. The true share with any hit is near 3.7%.

`C=C(C)c1cccc(C(C)(C)NC(=O)NC2CCN(Cc3ccccc3)CC2)c1` gave Granule exo inh inactive, Myeloid diff 2 inactive, MC4R antagonist inactive, EBI2 antag inactive and MC4R barr agon inactive.
Cc1ccc(-c2cc(C(=O)Nc3ccncc3)c3ccccc3n2)cc1 was read as Granule exo inh inactive, Myeloid diff 2 inactive, MC4R antagonist inactive, EBI2 antag inactive and MC4R barr agon 8.9.
For Cc1c(CCC(=O)NCCCn2ccnc2)c(=O)oc2c(C)c3oc4c(c3cc12)CCCC4 the results were Granule exo inh inactive, Myeloid diff 2 active, MC4R antagonist inactive, EBI2 antag inactive and MC4R barr agon inactive.
Screening COc1ccccc1CN1CC(C(=O)NC2CCOCC2)CCC1=O (stereo not drawn) returned Granule exo inh inactive, Myeloid diff 2 inactive, MC4R antagonist inactive, EBI2 antag inactive and MC4R barr agon inactive.
`COc1ccc(OC)c(C(=O)Cn2nnc(-c3ccc(N4CCOCC4)cc3)n2)c1` gave Granule exo inh inactive, Myeloid diff 2 inactive, MC4R antagonist inactive, EBI2 antag inactive and MC4R barr agon 9.3.
CN(C(=S)Oc1ccc(C(=O)Nc2ccccc2)cc1)c1ccccc1 was read as Granule exo inh inactive, Myeloid diff 2 inactive, MC4R antagonist inactive, EBI2 antag inactive and MC4R barr agon inactive.
`COc1cc(O)c2c(=O)c(-c3ccc(O[C@@H]4O[C@H](CO)[C@@H](O)[C@H](O)[C@H]4O)cc3)coc2c1` gave Granule exo inh inconclusive, Myeloid diff 2 inactive, MC4R antagonist inactive, EBI2 antag inactive and MC4R barr agon inactive.
COc1ccc(-c2nc(N)nc(N)n2)c(O)c1 was read as Granule exo inh inactive, Myeloid diff 2 inactive, MC4R antagonist inactive, EBI2 antag inactive and MC4R barr agon inactive.
For O=C(CN1C(=O)/C(=C\c2ccccc2Br)Oc2ccccc21)NCCCN1CCOCC1 the results were Granule exo inh inactive, Myeloid diff 2 inactive, MC4R antagonist inactive, EBI2 antag inactive and MC4R barr agon inactive.
Screening CCSC1=N/C(=C\C=C2/Oc3ccccc3N2CC)C(=O)S1 returned Granule exo inh inactive, Myeloid diff 2 active, MC4R antagonist inactive, EBI2 antag inactive and MC4R barr agon inactive.
`Cc1cc(C)cc(NC(=O)Cn2nnc(C(=O)NCc3ccccc3Cl)c2N)c1` gave Granule exo inh inactive, Myeloid diff 2 inactive, MC4R antagonist inactive, EBI2 antag inactive and MC4R barr agon 10.4.
For C#CCOCCOCCOCCNc1nc(N2CCN(C(=O)CCCCCCCCCCNC(=O)[C@H](CCCCN)n3cc(C[C@@H](C)CC)nn3)CC2)nc(N2CCN(C(=O)CCCCCCCCCCNC(=O)[C@@H]([C@H](C)O)n3cc(C)nn3)CC2)n1 the results were Granule exo inh 97, Myeloid diff 2 inactive, MC4R antagonist 44, EBI2 antag inactive and MC4R barr agon inactive.
For CCCCN(CCCC)C(=O)CSc1nnc(-c2cc(OC)c(OC)c(OC)c2)o1 the results were Granule exo inh inactive, Myeloid diff 2 inactive, MC4R antagonist inactive, EBI2 antag inactive and MC4R barr agon inactive.
For CN1/C(=C\C(=O)CN2C(=O)NC3(CCCCCC3)C2=O)C(C)(C)c2ccccc21 the results were Granule exo inh inactive, Myeloid diff 2 active, MC4R antagonist inactive, EBI2 antag inactive and MC4R barr agon inactive.
For Fc1ccc(NCc2cn3ccccc3n2)cc1 the results were Granule exo inh inactive, Myeloid diff 2 active, MC4R antagonist inactive, EBI2 antag inactive and MC4R barr agon inactive.
COc1ccc2cc(CN(CC3CCCO3)S(=O)(=O)c3ccc(C(C)=O)cc3)c(=O)[nH]c2c1 (stereo not drawn) was read as Granule exo inh inactive, Myeloid diff 2 active, MC4R antagonist inactive, EBI2 antag inactive and MC4R barr agon inactive.
CCC(=O)N1CCc2cc(Br)cc(S(=O)(=O)N3CCCCC3CC)c21 (stereo not drawn) was read as Granule exo inh inactive, Myeloid diff 2 inactive, MC4R antagonist inactive, EBI2 antag inactive and MC4R barr agon inactive.
`NS(=O)(=O)c1cccc(NC(=O)COC(=O)CCc2ccccc2)c1` gave Granule exo inh inactive, Myeloid diff 2 inactive, MC4R antagonist inactive, EBI2 antag inactive and MC4R barr agon inactive.
Screening COc1ccc2cc3cc(C(=O)NCCC(C)C)oc3nc2c1 returned Granule exo inh inactive, Myeloid diff 2 inactive, MC4R antagonist inactive, EBI2 antag inactive and MC4R barr agon 8.8.
For CC1(C(=O)NS(=O)(=O)C2CC2)CCN(C(=O)c2cccc(Cl)c2)C1 (stereo not drawn) the results were Granule exo inh inactive, Myeloid diff 2 inactive, MC4R antagonist inactive, EBI2 antag inactive and MC4R barr agon inactive.
Cc1cccc(NCCC(=O)c2ccc([N+](=O)[O-])cc2)c1C was read as Granule exo inh 107, Myeloid diff 2 inactive, MC4R antagonist inactive, EBI2 antag inactive and MC4R barr agon inactive.
Screening CCc1ccc2nc(SCC(=O)N3CC(=O)Nc4ccccc43)c(C#N)cc2c1 returned Granule exo inh inactive, Myeloid diff 2 active, MC4R antagonist inactive, EBI2 antag 49 and MC4R barr agon inactive.
For CCN1CCN(c2nc3c(C)cccn3c(=O)c2/C=C(\C#N)C(=O)NCCOC)CC1 the results were Granule exo inh inactive, Myeloid diff 2 inactive, MC4R antagonist inactive, EBI2 antag inactive and MC4R barr agon inactive.
`COc1ccc(-n2nc(C)cc2N)cc1` gave Granule exo inh inactive, Myeloid diff 2 inactive, MC4R antagonist inactive, EBI2 antag inactive and MC4R barr agon inactive.
`Clc1ccccc1OCc1nn2c(-c3ccncc3)nnc2s1` gave Granule exo inh inactive, Myeloid diff 2 inactive, MC4R antagonist inactive, EBI2 antag inactive and MC4R barr agon inactive.
`Cc1ccccc1NC(=O)C1Cc2ccccc2CN1C(=O)OCc1ccccc1` (stereo not drawn) gave Granule exo inh inactive, Myeloid diff 2 inactive, MC4R antagonist inactive, EBI2 antag inactive and MC4R barr agon inactive.
`Cc1ccc(C)c(-n2c(-c3ccc(Br)cc3)csc2=NC(=O)c2ccccc2F)c1` gave Granule exo inh inactive, Myeloid diff 2 inactive, MC4R antagonist inactive, EBI2 antag inactive and MC4R barr agon inactive.
For C/C(=N\NS(=O)(=O)c1ccc(C)c([N+](=O)[O-])c1)c1cc2ccccc2o1 the results were Granule exo inh inactive, Myeloid diff 2 active, MC4R antagonist inactive, EBI2 antag inactive and MC4R barr agon inactive.
CCOC(=O)N1CCN(C(=O)CCNS(=O)(=O)c2ccc3c(c2)c(=O)n(C)c(=O)n3C)CC1 was read as Granule exo inh inactive, Myeloid diff 2 inactive, MC4R antagonist inactive, EBI2 antag inactive and MC4R barr agon inactive.

Bioassay records as filed in PubChem BioAssay.
